# Test results reported in ChEMBL document CHEMBL1157420, “2-phenyl-4-piperazinylbenzimidazoles: orally active inhibitors of the gonadotropin releasing hormone (GnRH) receptor” (Bioorg Med Chem, 2008).
# Experiments:
# [1] = biological target: T1, Gonadotropin-releasing hormone receptor (Homo sapiens) (UniProt P30968); assay: Displacement of [125I]-(D-Trp6)LHRH from human recombinant GnRH receptor at 10 uM
# T1 sequence (whole entry): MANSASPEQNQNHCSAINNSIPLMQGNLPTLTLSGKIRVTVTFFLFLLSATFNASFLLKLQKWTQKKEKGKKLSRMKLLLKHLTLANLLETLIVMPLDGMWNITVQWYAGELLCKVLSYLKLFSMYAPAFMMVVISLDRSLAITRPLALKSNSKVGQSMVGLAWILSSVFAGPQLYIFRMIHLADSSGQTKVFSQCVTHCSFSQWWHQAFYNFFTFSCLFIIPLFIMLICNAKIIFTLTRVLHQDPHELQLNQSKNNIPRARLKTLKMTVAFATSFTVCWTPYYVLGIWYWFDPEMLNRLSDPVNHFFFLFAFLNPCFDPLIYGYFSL
# Procedure, shortened: (§1)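 Membranes from recombinant cells expressing human or rat GnRH receptor, made in 25 mM Tris-Cl pH 7.4 with 0.1% sodium azide and 0.1% BSA. 50 μg protein incubated with about 50,000 cpm 125I-(D-Trp6)-LHRH for 2 h at 4 °C, with increasing unlabeled competitor. Filtered on BSA-presoaked glass-fiber filters, washed twice, counted by gamma counter. Percent inhibition and IC50 derived.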
# [2] = biological target: T2, Gonadotropin-releasing hormone receptor (Homo sapiens, UniProt P30968); assay: Antagonist activity at human recombinant GnRH receptor assessed as reduction in (D-Trp6)LHRH-induced myo-(1,2)-[3H]inositol production; format: functional
# T2 sequence (P30968 whole entry): T1 sequence (whole entry)
# Procedure, shortened: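 Recombinant cells expressing human GnRH receptor, pre-labeled with myo-(1,2)-3H-inositol, incubated 1 h in medium with lithium chloride and D-Trp6-LHRH, with or without antagonist. Cells then lysed and labeled inositol phosphates separated from inositol by […] and counted. Run in triplicate, repeated in three independent experiments; IC50 derived.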
# [3] = biological target: T3, Gonadotropin-releasing hormone receptor (Rattus norvegicus, UniProt P30969); assay: Antagonist activity at […] GnRH receptor in CO2 asphyxiated rat primary pituitary cells assessed as reduction in (D-Trp6)LHRH-induced LH release; format: functional, cell-based, Pituitary gland cell
# T3 sequence (P30969 whole entry): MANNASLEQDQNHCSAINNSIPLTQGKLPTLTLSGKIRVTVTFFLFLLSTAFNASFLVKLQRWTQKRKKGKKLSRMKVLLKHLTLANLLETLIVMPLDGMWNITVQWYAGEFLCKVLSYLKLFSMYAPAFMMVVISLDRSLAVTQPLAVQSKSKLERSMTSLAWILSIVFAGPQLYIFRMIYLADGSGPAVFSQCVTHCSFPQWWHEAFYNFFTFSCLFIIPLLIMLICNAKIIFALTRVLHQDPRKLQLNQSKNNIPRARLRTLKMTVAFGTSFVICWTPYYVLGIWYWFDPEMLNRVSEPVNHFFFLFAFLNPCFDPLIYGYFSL
# Procedure, shortened: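 Anterior pituitaries from adult rats were minced, dissociated and plated at 30,000 cells/well in DMEM with 25 mM Hepes and 10% FBS, then cultured 72 h at 37 °C, 5% CO2. After washing, cells were treated 3 h in 0.1% BSA medium with an antagonist dose response plus an ED50 concentration of D-Trp6-LHRH. LH in medium measured by RIA; cell toxicity checked by CellTiter-Glo.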
# [4] = biological target: T3, Gonadotropin-releasing hormone receptor; assay: Displacement of [125I]-(D-Trp6)LHRH from rat recombinant GnRH receptor; procedure, shortened: as §1
# [5] = biological target: T2, Gonadotropin-releasing hormone receptor; assay: Displacement of [125I]-(D-Trp6)LHRH from human recombinant GnRH receptor; procedure, shortened: as §1
# [6] = biological target: T4, Alpha-1A adrenergic receptor (Homo sapiens) (UniProt P35348); assay: Binding affinity to alpha1 adrenergic receptor at 10 uM
# T4 sequence (whole entry): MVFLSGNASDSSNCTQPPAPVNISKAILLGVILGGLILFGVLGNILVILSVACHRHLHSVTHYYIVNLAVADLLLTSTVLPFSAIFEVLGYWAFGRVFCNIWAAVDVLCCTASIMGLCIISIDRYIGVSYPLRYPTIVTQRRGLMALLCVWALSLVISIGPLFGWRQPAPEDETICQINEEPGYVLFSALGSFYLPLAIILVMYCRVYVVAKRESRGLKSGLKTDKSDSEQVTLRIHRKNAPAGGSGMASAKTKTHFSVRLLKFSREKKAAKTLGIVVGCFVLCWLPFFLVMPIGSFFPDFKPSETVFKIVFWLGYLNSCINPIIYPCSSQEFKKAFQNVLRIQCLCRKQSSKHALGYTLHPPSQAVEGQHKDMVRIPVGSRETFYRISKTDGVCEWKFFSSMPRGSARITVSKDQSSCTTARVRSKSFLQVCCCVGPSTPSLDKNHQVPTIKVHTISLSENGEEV
# [7] = biological target: T5, 5-hydroxytryptamine receptor 1A (Homo sapiens) (UniProt P08908); assay: Binding affinity to 5HT1A receptor at 10 uM
# T5 sequence (whole entry): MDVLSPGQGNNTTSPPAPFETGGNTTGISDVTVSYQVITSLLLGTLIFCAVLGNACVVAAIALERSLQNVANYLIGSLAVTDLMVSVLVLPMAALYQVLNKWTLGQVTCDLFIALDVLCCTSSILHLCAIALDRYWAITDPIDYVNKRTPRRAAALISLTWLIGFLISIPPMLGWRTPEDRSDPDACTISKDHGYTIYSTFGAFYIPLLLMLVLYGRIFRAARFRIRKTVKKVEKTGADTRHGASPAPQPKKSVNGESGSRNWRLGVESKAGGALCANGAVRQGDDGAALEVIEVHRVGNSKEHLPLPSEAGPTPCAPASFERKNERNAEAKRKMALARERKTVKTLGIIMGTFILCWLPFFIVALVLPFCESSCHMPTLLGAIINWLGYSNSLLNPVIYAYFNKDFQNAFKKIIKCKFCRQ
# [8] = Half life in rat plasma at 10 mg/kg, po; format: ADME, organism-based; design: dose 10 mg/kg, route oral
# [9] = Membrane permeability by PAMPA assay; format: ADME; settings: read-out: permeability
# [10] = Metabolic stability in rat liver microsomes assessed as half life; format: ADME, Microsome
# [11] = Cmax in rat at 10 mg/kg, po; format: ADME, organism-based; design: dose 10 mg/kg, route oral; settings: in vivo
# [12] = Solubility of compound at pH 7.4; format: physicochemical; settings: buffer
# [13] = AUC (0 to infinity) in rat at 10 mg/kg, po; format: ADME, organism-based; design: dose 10 mg/kg, route oral, time infinity; settings: plasma
# [14] = Volume of distribution at steady state in rat at 1.0 mg/kg, iv; format: ADME, organism-based; design: dose 1 mg/kg, route intravenous; settings: in vivo, read-out: Vdss
# [15] = Half life in rat plasma at 1.0 mg/kg, iv; format: ADME, organism-based; design: dose 1 mg/kg, route intravenous
# [16] = Tmax in rat at 10 mg/kg, po; format: ADME, organism-based; design: dose 10 mg/kg, route oral; settings: in vivo
# [17] = Plasma clearance in rat at 1.0 mg/kg, iv; format: ADME, organism-based; design: dose 1 mg/kg, route intravenous
# [18] = AUC (0 to infinity) in rat at 1.0 mg/kg, iv; format: ADME, organism-based; design: time infinity, dose 1 mg/kg, route intravenous; settings: plasma
# [19] = Bioavailability in rat at 10 mg/kg, po; format: ADME, organism-based; settings: in vivo
# [20] = biological target: 5-hydroxytryptamine receptor 1B (Homo sapiens, UniProt P28222); assay: Binding affinity to human 5HT1B receptor at 1000 nM
# 5-hydroxytryptamine receptor 1B, sequence (P28222 whole entry): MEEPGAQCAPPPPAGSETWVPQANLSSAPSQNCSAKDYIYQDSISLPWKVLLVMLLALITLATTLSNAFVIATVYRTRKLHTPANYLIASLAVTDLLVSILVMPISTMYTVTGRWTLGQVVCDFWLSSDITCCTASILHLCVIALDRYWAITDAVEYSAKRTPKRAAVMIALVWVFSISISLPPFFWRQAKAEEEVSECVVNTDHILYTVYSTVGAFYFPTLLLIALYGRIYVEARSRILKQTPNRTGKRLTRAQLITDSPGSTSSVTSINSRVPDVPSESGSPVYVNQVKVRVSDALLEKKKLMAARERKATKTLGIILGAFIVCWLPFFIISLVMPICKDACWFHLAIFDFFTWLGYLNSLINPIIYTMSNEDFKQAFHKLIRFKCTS
# [21] = biological target: T6, 5-hydroxytryptamine receptor 1A (Homo sapiens, UniProt P08908); assay: Binding affinity to human 5HT1A receptor; settings: read-out: Ki
# T6 sequence (P08908 whole entry): T5 sequence (whole entry)
# [22] = biological target: 5-hydroxytryptamine receptor 1D (Homo sapiens, UniProt P28221); assay: Binding affinity to human 5HT1D receptor at 1000 nM
# 5-hydroxytryptamine receptor 1D, sequence (P28221 whole entry): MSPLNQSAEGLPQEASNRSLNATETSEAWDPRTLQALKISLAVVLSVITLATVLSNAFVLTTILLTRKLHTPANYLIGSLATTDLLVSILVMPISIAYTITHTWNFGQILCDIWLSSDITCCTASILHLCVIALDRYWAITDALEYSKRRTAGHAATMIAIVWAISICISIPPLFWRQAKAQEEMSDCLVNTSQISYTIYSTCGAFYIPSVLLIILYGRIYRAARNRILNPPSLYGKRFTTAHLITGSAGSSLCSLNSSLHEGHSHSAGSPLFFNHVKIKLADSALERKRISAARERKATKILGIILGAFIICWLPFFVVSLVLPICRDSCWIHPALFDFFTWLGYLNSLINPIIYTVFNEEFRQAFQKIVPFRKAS
structure (smiles),measurement,setting,value
FC(F)(F)c1nc2cccc(OCCN3CCN(c4cccc5[nH]c(=S)[nH]c45)CC3)c2[nH]1,Activity,[1],42%
CC(C)(C)c1ccc(-c2nc3c(N4CCN(Cc5cccc6[nH]c(=O)[nH]c56)CC4)cccc3[nH]2)cc1,IC50,[2],63 nM
same,IC50,[3],1500 nM
same,IC50,[4],680 nM
same,IC50,[5],8.7 nM
Cc1ccc(-c2nc3c(N4CCN(CCOc5cccc6[nH]c(=S)[nH]c56)CC4)cccc3[nH]2)cc1,IC50,[2],2800 nM
same,IC50,[5],1300 nM
CC(C)(C)c1ccc(-c2nc3c(N4CCN(Cc5ccccc5)CC4)cccc3[nH]2)cc1,Activity,[1],6%
CC(C)(C)c1ccc(-c2nc3c(N4CCN(Cc5cccc6[nH]c(=S)[nH]c56)CC4)cccc3[nH]2)cc1,IC50,[2],14 nM
same,IC50,[3],240 nM
same,Activity,[6],7%
same,Activity,[7],5%
same,IC50,[4],110 nM
same,IC50,[5],6.2 nM
O=C(COc1cccc2[nH]c(=S)[nH]c12)N1CCN(c2cccc3[nH]c(C(F)(F)F)nc23)CC1,Activity,[1],24%
CC(C)(C)c1ccc(-c2nc3c(N4CCN(Cc5ccc6ccccc6c5)CC4)cccc3[nH]2)cc1,Activity,[1],7%
Cc1cccc(-c2nc3c(N4CCN(CCOc5cccc6[nH]c(=S)[nH]c56)CC4)cccc3[nH]2)c1,Activity,[1],47%
S=c1[nH]c2cccc(OCCN3CCN(c4cccc5nccnc45)CC3)c2[nH]1,Activity,[1],1%
Cn1c(C(F)(F)F)nc2c(N3CCN(CCOc4cccc5[nH]c(=S)[nH]c45)CC3)cccc21,Activity,[1],8%
O=c1[nH]c2cccc(N3CCN(CCOc4cccc5nc(C(F)(F)F)[nH]c45)CC3)c2[nH]1,Activity,[1],8%
FC(F)(F)c1nc2c(N3CCN(Cc4cccc5[nH]c(=S)[nH]c45)CC3)cccc2[nH]1,IC50,[2],3400 nM
same,IC50,[4],51000 nM
same,IC50,[5],580 nM
CC(C)(C)c1ccc(-c2nc3c(N4CCN(Cc5c[nH]c(=O)[nH]c5=O)CC4)cccc3[nH]2)cc1,half-life,[8],5.8 h
same,Papp,[9],0.6 ×10⁻⁶ cm/s
same,half-life,[10],0.5 h
same,Cmax,[11],19 ng/mL
same,IC50,[2],9.4 nM
same,solubility,[12],25 µg/mL
same,IC50,[3],41 nM
same,AUC(0-inf),[13],200 ng·h/mL
same,Vd,[14],3.1 L/kg
same,IC50,[4],32 nM
same,half-life,[15],3.5 h
same,Tmax,[16],1.8 h
same,clearance,[17],47 mL/min/kg
same,AUC(0-inf),[18],355 ng·h/mL
same,IC50,[5],5.5 nM
same,bioavailability,[19],5%
FC(F)(F)c1nc2c(N3CCN(CCOc4cccc5[nH]c(=S)[nH]c45)CC3)cccc2[nH]1,inhibition,[20],67%
same,IC50,[2],4500 nM
same,IC50,[3],76000 nM
same,Ki,[21],2.8 nM
same,IC50,[4],21000 nM
same,inhibition,[22],67%
same,IC50,[5],790 nM
Cc1ccc(-c2nc3c(N4CCN(CCOc5cccc6[nH]c(=S)[nH]c56)CC4)cccc3[nH]2)c(C)c1,IC50,[5],1200 nM
Cn1c(C(F)(F)F)nc2c(N3CCN(CCOc4cccc5[nH]c(C(F)(F)F)nc45)CC3)cccc21,Activity,[1],5%
Cc1nc2c(N3CCN(CCOc4cccc5[nH]c(=S)[nH]c45)CC3)cccc2[nH]1,Activity,[1],10%
O=c1[nH]c2cccc(N3CCN(CCOc4cccc5[nH]c(=S)[nH]c45)CC3)c2[nH]1,Activity,[1],6%
